# Results from PubChem BioAssay.
# Active and inactive are the calls of the source.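 Rule for the calls, unless noted: active = inhibition above 20% together with a positive visual image hit; inconclusive = visual image hit but inhibition not above 20%; inactive = no visual image hit.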
# What was measured:
# [1] = inhibitors of TNFa-induced NFkB p65 translocation, primary screen, imaging, HUVEC, MLSMR starter and 10KST1 sets (AID 438); conditions: HUVEC TNFa-induced p65 nuclear translocation; cell count: measured here: nuclei count (cytotoxicity indicator), at 2.08 µM; inhibition: at 2 µM, stronger effect = higher value, 0% TNFa-plus-vehicle, 100% no-TNFa wells;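 note: compound added about 3h40 before a 20 min TNFalpha stimulation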;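 for inhibition: signal is the nuclear over cytoplasmic p65 intensity ratio per well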
# [2] = reduction of polyQ htt aggregates in cells – imaging, exon1htt(103Q)mCFP cells, high-content imaging, primary screen (AID 483;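 active = visual image review flags a hit and inhibition of aggregation exceeds 20%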;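 note: compound exposure lasted 3 days before fixation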;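 for nuclei count: percent of the per-plate median nuclei count of sample wells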); conditions: exon1htt(103Q)mCFP cell line, aggregate imaging, at 2 µM; inhibition of aggregation: stronger effect = higher value; nuclei count: measured here: cell count, toxicity
# [3] = endothelial E-selectin expression blockers – imaging, HUVEC, immunofluorescence, MLSMR starter and 10KST1 sets, primary screen (AID 487;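 active = visually confirmed hit in the image check and inhibition above 20%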;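 for inhibition: signal is fraction of cell area covered by stained E-selectin grains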;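 for nuclei count: 100% = median nuclei count of all wells on the same plate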); conditions: HUVEC TNFalpha-induced E-selectin immunofluorescence imaging, at 2 µM; inhibition: stronger effect = higher value; nuclei count: measured here: cell number, toxicity
# [4] = biological target: Voltage-gated potassium channel subunit beta-2 (Rattus norvegicus) (UniProt P62483); test: inhibitors of rat Kvbeta2 reductase activity – biochemical, NADPH fluorescence, primary screen (AID 622;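 active = fluorescence slope higher than the sample average by over 3 SD, cut at about -0.22 in these data, passing the limit was not always enough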;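 note: slope of raw intensity against log time taken from 70 to 1610 s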); conditions: recombinant KvBeta, 4-cyanobenzaldehyde reduction, at 10 µM, stronger effect = higher value
# [5] = biological target: Voltage-gated potassium channel subunit beta-2 (Rattus norvegicus) (UniProt P62483); test: enhancers of rat Kvbeta2 NADPH turnover – biochemical, NADPH fluorescence, primary screen (AID 623;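 active = NADPH fluorescence slope more negative than the mean of all samples by about 3 SD, 99.7% confidence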;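 note: fluorescence intensity change per second fitted from 20 to 320 s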); conditions: Recombinant KvBeta, NADPH fluorescence decrease slope, 10 min; at 10 µM; stronger effect = lower value
# [6] = biological target: Muscarinic acetylcholine receptor M4 (Homo sapiens) (UniProt P08173); test: M4-linked GIRK flux change, two-sided – cell-based, HEK293 M4/GIRK, thallium flux, BTC-AM, M4 allosteric agonist project, primary screen (AID 625;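 active = fluorescence slope after compound addition differing from the mean of all tested samples at 99.7% confidence, mostly higher but some lower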;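 note: thallium influx through GIRK channels coupled to M4 in HEK293 cells with BTC-AM dye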); conditions: at 10 µM, actives lie on both sides
# How it was run: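 assay system = HEK293 cells with M4 receptor and GIRK channels | medium = pH 7.3 thallium assay buffer | doses = 10 µM final, single point | timing = cells overnight at 37 °C, BTC-AM loading 1 h, reads 2 min total | signal = BTC-AM fluorescence, 1 Hz kinetic reads | read-out = post-addition slope, 15–24 s, of baseline-normalized fluorescence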
# [7] = blockers of RIG-like receptor reporter activation – cell-based, Sendai virus stimulus, luciferase, 10K MLSCN set, TLR/RLR signaling modifier project, primary screen (AID 602276;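 active = inhibition at or above 50% at 10 µM; inactive = inhibition below 50%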;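 note: firefly luciferase from ISG56 promoter only with Renilla not read in this screen; 0% = Sendai virus plus DMSO and 100% = medium plus DMSO without virus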); conditions: HEK293 RL24 IRF3 luciferase reporter, at 10 µM, stronger effect = higher value
# [8] = TLR3 IRF3 reporter activation blockers – cell-based, poly I:C stimulus, luciferase, 10K MLSCN set, primary screen (AID 602277;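 active = inhibition of the reporter signal at or above 50%; inactive = inhibition below 50%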); conditions: HEK293-TLR3 RL24 IRF3 luciferase reporter, at 10 µM, stronger effect = higher value
# Chain of Muscarinic acetylcholine receptor M4 (Homo sapiens) (P08173 whole entry, looked up): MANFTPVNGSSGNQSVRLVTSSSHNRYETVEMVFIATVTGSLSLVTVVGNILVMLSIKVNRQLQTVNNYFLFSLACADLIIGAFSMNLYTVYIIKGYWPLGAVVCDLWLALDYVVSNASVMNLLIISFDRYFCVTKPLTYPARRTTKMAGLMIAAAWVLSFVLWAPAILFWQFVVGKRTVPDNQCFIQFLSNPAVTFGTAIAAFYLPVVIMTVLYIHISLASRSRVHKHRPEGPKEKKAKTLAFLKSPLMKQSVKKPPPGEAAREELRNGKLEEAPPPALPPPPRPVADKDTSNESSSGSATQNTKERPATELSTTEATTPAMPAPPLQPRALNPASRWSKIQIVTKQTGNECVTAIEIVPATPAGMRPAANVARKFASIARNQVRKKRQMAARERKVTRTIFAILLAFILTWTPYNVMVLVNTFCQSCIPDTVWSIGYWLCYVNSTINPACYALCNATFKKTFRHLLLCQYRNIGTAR
# Chain of Voltage-gated potassium channel subunit beta-2 (Rattus norvegicus) (P62483 whole entry, looked up): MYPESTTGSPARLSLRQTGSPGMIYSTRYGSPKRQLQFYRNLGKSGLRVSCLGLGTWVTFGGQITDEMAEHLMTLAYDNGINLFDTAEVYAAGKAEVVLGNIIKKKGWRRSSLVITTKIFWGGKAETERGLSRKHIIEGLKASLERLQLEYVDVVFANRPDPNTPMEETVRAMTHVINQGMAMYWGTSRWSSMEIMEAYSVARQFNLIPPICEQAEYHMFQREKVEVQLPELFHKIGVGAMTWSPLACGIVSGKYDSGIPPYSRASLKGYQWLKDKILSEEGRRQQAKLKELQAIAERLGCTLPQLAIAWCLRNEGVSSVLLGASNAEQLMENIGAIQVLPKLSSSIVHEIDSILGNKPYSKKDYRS
Structure (SMILES),cell count [1],inhibition [1],inhibition of aggregation [2],nuclei count [2],inhibition [3],nuclei count [3],fluorescence slope [4],NADPH fluorescence slope [5],fluorescence slope [6],inhibition [7],inhibition [8]
COc1ccccc1C(O)P(=O)(OC(C)C)c1ccc(N(C)C)cc1 (stereo not drawn),665,-3.9% (inactive),6.1% (inactive),122%,0% (inactive),106%,-0.553 (inactive),2.2e-06 (inactive),0.00553 (inactive),7.42% (inactive),11% (inactive)
O=C(COc1ncnc2ccccc12)NCc1ccc2c(c1)OCO2,345,-1.6% (inactive),-8.2% (inactive),101%,-38.6% (inactive),105%,-0.584 (inactive),-5e-06 (inactive),0.00352 (inactive),15.1% (inactive),16.2% (inactive)
CCCCc1ccc(NC(=O)COCC)cc1,366,-2.7% (inactive),-8.1% (inactive),110%,-34.5% (inactive),98.4%,-0.585 (inactive),1.7e-05 (inactive),0.00366 (inactive),-24.8% (inactive),-77.1% (inactive)
CN(CC(=O)Nc1ccccc1Cl)C(=O)COC(=O)CNC(=O)c1ccc(Br)o1,436,-13.1% (inactive),-3.1% (inactive),115%,-13.8% (inactive),107%,-0.607 (inactive),2.6e-05 (inactive),0.00546 (inactive),15.4% (inactive),30.4% (inactive)
COc1ccc(OC(C)C(=O)N2CCN(c3ccccn3)CC2)cc1 (stereo not drawn),395,7.5% (inactive),3% (inactive),103%,-90.1% (inactive),115%,-0.447 (inactive),-3.5e-05 (inactive),0.0048 (inactive),21.5% (inactive),18% (inactive)
O=C(CN1C(=O)NC2(CCCCCC2)C1=O)N1CCC(Cc2ccccc2)CC1,444,2.9% (inactive),-3.9% (inactive),99.8%,-38.1% (inactive),104%,-0.366 (inactive),2.2e-05 (inactive),0.00581 (inactive),0.617% (inactive),15.9% (inactive)
O=C(CNC(=O)c1cccs1)NCCN1CCN(c2ccccc2F)CC1,585,-8.2% (inactive),-28.3% (inactive),99.6%,-19.1% (inactive),106%,-0.451 (inactive),-3.9e-05 (inactive),0.00484 (inactive),19.5% (inactive),17.5% (inactive)
CC(C)(C)N=C1NC(=NC(C)(C)C)c2ccccc21,716,2.3% (inactive),-5.7% (inactive),106%,-18.9% (inactive),107%,-0.525 (inactive),-7.9e-06 (inactive),0.00395 (inactive),5.9% (inactive),5.38% (inactive)
COc1cc(-c2noc(-c3cccc(Cl)c3)n2)cc(OC)c1OC,778,-0.6% (inactive),-21% (inactive),103%,-33.7% (inactive),113%,-0.568 (inactive),2.5e-05 (inactive),0.00623 (inactive),6.15% (inactive),-21.6% (inactive)
Cc1nnc2ccc(N3CCC4(CC3)OCCO4)nn12,538,-21% (inactive),9.6% (inactive),112%,-83% (inactive),117%,-0.322 (inactive),-3.3e-05 (inactive),0.00635 (inactive),12.5% (inactive),8.72% (inactive)
CNC(=O)c1c(O)c2cccc3c2n(c1=O)CC3,446,-8.8% (inactive),-3.8% (inactive),57%,-60.1% (inactive),99%,-0.545 (inactive),-5.3e-05 (inactive),0.00595 (inactive),1.98% (inactive),-8.91% (inactive)
Cc1occc1C(=O)Nc1cccnc1,537,-21.3% (inactive),-33.6% (inactive),108%,-9.9% (inactive),84.1%,-0.538 (inactive),-4.1e-05 (inactive),0.00413 (inactive),18.2% (inactive),7.63% (inactive)
N#CC(C(=O)Nc1ccccc1)=C1CCCCC1,356,-8.4% (inactive),-8% (inactive),108%,-98.6% (inactive),131%,-0.516 (inactive),-4.4e-05 (inactive),0.0049 (inactive),-3.44% (inactive),-28.2% (inactive)
CCn1c(=O)n(CC(=O)N(C)Cc2ccccc2)c(=O)c2ccccc21,684,-16.4% (inactive),3.2% (inactive),120%,65.6% (active),94.4%,-0.559 (inactive),-2.3e-05 (inactive),0.00592 (inactive),11.1% (inactive),10.9% (inactive)
O=C(O)CC1CCCC(c2ccccc2)C1=O (stereo not drawn),658,-6.5% (inactive),-35% (inactive),103%,108% (active),102%,-0.544 (inactive),-7.4e-06 (inactive),0.00508 (inactive),8.33% (inactive),11.2% (inactive)
Cn1nc(-c2ccc(C(=O)N3CCN(c4ccccc4)CC3)cc2)c2ccccc2c1=O,769,-4% (inactive),10.9% (inactive),90.3%,-13.7% (inactive),110%,-0.552 (inactive),-4.4e-05 (inactive),0.00744 (inactive),-31.8% (inactive),-26.4% (inactive)
CCn1nc(C(=O)OCC(=O)c2cc(C)n(Cc3cccs3)c2C)c2ccccc2c1=O,381,-2.1% (inactive),25.7% (inactive),90.2%,-97.8% (inactive),113%,-0.556 (inactive),0.000162 (inactive),0.00739 (inactive),19.8% (inactive),7.59% (inactive)
COc1ccc2nc(NC(=O)C(NS(=O)(=O)c3cccs3)C(C)C)sc2c1 (stereo not drawn),365,0.9% (inactive),-16.1% (inactive),97.8%,-222% (inactive),104%,-0.532 (inactive),1.5e-05 (inactive),0.00546 (inactive),17.4% (inactive),21% (inactive)
COc1cccc(N2CCN(c3c4c(nc5ncnn35)CCC4)CC2)c1,468,17.4% (inactive),-4.1% (inactive),102%,2.7% (inactive),109%,-0.558 (inactive),-5.9e-05 (inactive),0.00591 (inactive),0.933% (inactive),-39.1% (inactive)
O=C(Cn1nnc(-c2ccncc2)n1)Nc1ccc2c(c1)CCC2,674,-8.6% (inactive),5% (inactive),89.1%,-115% (inactive),140%,-0.465 (inactive),-6.3e-05 (inactive),0.00619 (inactive),-0.547% (inactive),-23.3% (inactive)
Cc1ccc(S(=O)(=O)N(CC(=O)N2CCC(C(N)=O)CC2)c2cccc(C(F)(F)F)c2)cc1,327,1% (inactive),-0.2% (inactive),112%,-15.7% (inactive),114%,-0.556 (inactive),5.5e-06 (inactive),0.00443 (inactive),25.2% (inactive),25.1% (inactive)
COc1ccc2c(c1)CCc1c(C(=O)N3CCCc4ccccc43)noc1-2,419,-4.5% (inactive),17.4% (inactive),69.7%,-32.7% (inactive),108%,-0.459 (inactive),-0.000351 (inactive),0.00416 (inactive),-24% (inactive),-75% (inactive)
O=C(CSc1ccc(Cl)cc1)OCc1nnc(-c2ccccc2)o1,503,-1.1% (inactive),8.3% (inactive),108%,-46.5% (inactive),115%,-0.613 (inactive),6.8e-05 (inactive),0.00469 (inactive),-5.35% (inactive),-4.44% (inactive)
CCCCC(CC)C(=O)Nc1ccc(Cl)cn1 (stereo not drawn),461,8.5% (inactive),4.5% (inactive),102%,-29.4% (inactive),117%,-0.377 (inactive),-7.8e-05 (inactive),0.00769 (inactive),13.3% (inactive),17.2% (inactive)
CCOC(=O)N1CCC(N(C(=O)Nc2ccc(Cl)c(Cl)c2)C(C)CC)CC1 (stereo not drawn),346,-3.2% (inactive),4.4% (inactive),120%,-44% (inactive),118%,-0.489 (inactive),-7.4e-06 (inactive),0.00507 (inactive),8.19% (inactive),-18.2% (inactive)
CCC(Sc1nc2n[nH]c(C)c2c(=N)n1-c1cc(Cl)ccc1C)C(=O)N1CCOCC1 (stereo not drawn),338,-2.1% (inactive),11.8% (inactive),97.6%,-273% (inactive),108%,-0.593 (inactive),-1.6e-05 (inactive),0.00508 (inactive),-6.83% (inactive),10% (inactive)
Cc1sc2nc(SCC(=O)NCc3ccco3)n(CCc3ccccc3)c(=O)c2c1C,589,-17.7% (inactive),-11.6% (inactive),101%,-45.3% (inactive),108%,-0.394 (inactive),5.5e-06 (inactive),0.0086 (inactive),13.1% (inactive),0.6% (inactive)
Cc1cc(O)c(NC(=O)c2ccc(Br)o2)cc1C,394,5.5% (inactive),-12.4% (inactive),103%,-6.8% (inactive),116%,-0.299 (inactive),-6.1e-05 (inactive),0.00583 (inactive),8.6% (inactive),-53.5% (inactive)
